Measured values as given in ChEMBL document CHEMBL1221325, “Synthesis and ribonuclease A inhibition activity of resorcinol and phloroglucinol derivatives of catechin and epicatechin: Importance of hydroxyl groups” (Bioorg Med Chem, 2010).
Active and inactive are the calls of the source. The rule behind the calls is not given here.

Assays:
Gallus gallus = species on record: Gallus gallus; test: Antiangiogenic activity against angiogenin-induced angiogenesis in chicken eggs at 150 uM for 10 days measured after 48 hrs by CAM assay; type: functional; conditions: Egg
In short: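 Chick embryo chorioallantoic membrane exposed through a small hole drilled in the shell on day 2. 10 µl aliquots of angiogenin, alone or mixed with compound, dried on transparent discs, which were inverted onto the CAM on day 10. Response read after 48 h as density of blood vessel formation against a control set.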

[1] = biological target: Ribonuclease pancreatic (Bos taurus) (UniProt P61823); test: Binding affinity to RNase A by fluorescence quenching
[2] = biological target: Ribonuclease pancreatic (Bos taurus) (UniProt P61823); test: Inhibition of RNase A-mediated degradation of yeast tRNA assessed as residual tRNA band by agarose gel electrophoresis relative to control

Chain of Ribonuclease pancreatic (Bos taurus) (P61823 whole entry, looked up): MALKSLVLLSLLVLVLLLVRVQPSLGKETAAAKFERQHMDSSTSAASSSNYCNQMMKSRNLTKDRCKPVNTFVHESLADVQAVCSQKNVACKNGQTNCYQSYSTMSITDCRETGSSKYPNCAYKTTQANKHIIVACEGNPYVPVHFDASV

| SMILES | Kb [1] [×10⁴ /M] | Ratio [2] | Activity (Gallus gallus) |
| --- | --- | --- | --- |
| Oc1ccc([C@H]2c3c(O)cc(O)cc3O[C@H](c3ccc(O)c(O)c3)[C@@H]2O)c(O)c1 | 2.42 | 0.659 | Active |
| Nc1ccn([C@@H]2O[C@H](CO)[C@@H](OP(=O)(O)O)[C@H]2O)c(=O)n1 | – | 0.71 | – |
| Oc1cc(O)c([C@@H]2c3c(O)cc(O)cc3O[C@H](c3ccc(O)c(O)c3)[C@@H]2O)c(O)c1 | 3.14 | 0.699 | – |
| Oc1cc(O)c([C@H]2c3c(O)cc(O)cc3O[C@H](c3ccc(O)c(O)c3)[C@@H]2O)c(O)c1 | 6.76 | 0.704 | Active |

Now from value to compound, other results behind:

| Kb [1] [×10⁴ /M] | Ratio [2] | SMILES | Activity (Gallus gallus) |
| --- | --- | --- | --- |
| 1.37 | 0.612 | Oc1ccc([C@@H]2c3c(O)cc(O)cc3O[C@H](c3ccc(O)c(O)c3)[C@H]2O)c(O)c1 | – |
| – | 0.331 | Oc1cc(O)c2c(c1)OC(c1ccc(O)c(O)c1)C(O)C2 (stereo not drawn) | – |
| – | 0.295 | Oc1cc(O)c2c(c1)O[C@H](c1ccc(O)c(O)c1)[C@H](O)C2 | – |
